The assay addresses Myc proto-oncogene protein (Homo sapiens, UniProt P01106). Briefly: Inhibition of Myc signaling pathway in human HeLa cells assessed as inhibition of PMA induced luciferase treated 30 mins before induction. In short, it runs like this:
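Reporter assay in cells transfected with pathway luciferase plasmids. Cells plated at 0.015 × 10⁶ per well in 10% FBS, switched after 24 h to DMEM with 1% FBS, then transfected. 24 h after transfection, compound (final 40, 60, 80 or 100 μM) was added, followed 30 min later by inducer (IL-6, TGF-β, wnt3a or PMA). Luciferase was read 4 or 6 h after induction (6 h for Notch, Wnt, Hedgehog). Value is the IC50 or the lowest concentration giving maximal 50–60% inhibition; two independent experiments.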

For orientation: IC50 means the midpoint of a concentration-inhibition curve.

Myc proto-oncogene protein, sequence (P01106 16-454): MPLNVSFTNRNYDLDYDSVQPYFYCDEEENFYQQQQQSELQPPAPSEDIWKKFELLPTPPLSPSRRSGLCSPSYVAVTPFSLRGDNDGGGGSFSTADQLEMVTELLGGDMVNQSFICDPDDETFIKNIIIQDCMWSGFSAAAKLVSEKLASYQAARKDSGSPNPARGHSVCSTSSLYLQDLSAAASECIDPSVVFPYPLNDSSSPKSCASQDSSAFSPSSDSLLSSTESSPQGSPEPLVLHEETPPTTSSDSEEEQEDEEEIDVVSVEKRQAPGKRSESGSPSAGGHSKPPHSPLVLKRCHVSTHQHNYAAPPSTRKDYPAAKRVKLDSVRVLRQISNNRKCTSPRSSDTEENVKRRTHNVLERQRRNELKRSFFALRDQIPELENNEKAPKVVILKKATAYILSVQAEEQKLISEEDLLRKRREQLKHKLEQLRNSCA

For `COc1cc(/C=C\c2ccc(OC)c(OC)c2)cc(OC)c1` [(Z)-3,4,3'',5''-Tetramethoxystilbene], the IC50 came to 60 µM.

The record behind these values is BindingDB's records for doi:10.1021/np300893n (The University of Mississippi, 2013).
